# Bioassay records deposited in PubChem by Broad Institute.
# A selection: hits, their analogues and other compounds. The true share with any hit is near 1.1%.
# SR-BI DiI inh: blocks mouse SR-BI lipid uptake from DiI-HDL | Q61009 | ldlA[mSR-BI] CHO cells, DiI-HDL uptake fluorescence, 3 h | inhibition, % at 12.5 µM | 320,000 compounds, 0.96% hits | AID 488896;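 active = mean replicate inhibition of at least 70% and a set share of replicates each scoring 70 or more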;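 also: 0% = median of neutral control wells and 100% = median of positive control wells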
# Target sequence (Q61009 whole entry, looked up): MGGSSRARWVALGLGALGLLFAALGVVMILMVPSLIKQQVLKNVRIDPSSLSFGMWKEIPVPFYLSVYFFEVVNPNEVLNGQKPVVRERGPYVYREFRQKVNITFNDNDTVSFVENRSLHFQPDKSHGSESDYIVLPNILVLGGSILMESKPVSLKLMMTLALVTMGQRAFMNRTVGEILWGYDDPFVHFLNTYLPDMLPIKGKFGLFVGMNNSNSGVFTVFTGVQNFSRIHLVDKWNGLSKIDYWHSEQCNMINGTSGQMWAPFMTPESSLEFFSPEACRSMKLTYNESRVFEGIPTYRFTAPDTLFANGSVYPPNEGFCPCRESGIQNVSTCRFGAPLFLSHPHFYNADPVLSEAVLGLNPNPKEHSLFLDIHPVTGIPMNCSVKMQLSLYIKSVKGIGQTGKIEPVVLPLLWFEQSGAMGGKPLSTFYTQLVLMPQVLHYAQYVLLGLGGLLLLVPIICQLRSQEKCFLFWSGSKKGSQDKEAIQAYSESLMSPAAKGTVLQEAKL
# SR-BI uptake up: activators of SR-BI mediated HDL lipid uptake | CHO ldlA[mSR-BI] cells, DiI-HDL uptake fluorescence, 3 h; 100 = double the neutral-control signal | activation, % at 12.5 µM | 320,000 compounds, 0.096% hits | AID 504775;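 active = mean replicate activation of at least 60% and every replicate at or above 60%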;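 also: 0% = median plate neutral-control signal and 100% = twice that signal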
#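 Material: SR-BI-overexpressing, LDLR-lacking CHO cells | Dosing: Single compound concentration, delivered by pin transfer | Probe or stimulus: Labelled HDL, 10 µg/mL | Signal: Bottom-read cell fluorescence after medium removal, ex 550/em 595 nm | Schedule: 3 h, 37 °C | Evaluation: HDL uptake via cellular fluorescence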
# GSK3A inh: blocks human GSK-3 alpha kinase; P49840; ADP-Glo luminescence, 60 min; inhibition, % at 10 µM; 320,000 compounds, 0.1% hits; AID 2650;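 active = more than half of replicates show inhibition above 20%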;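 also: GST-tagged GSK-3 alpha with peptide substrate and 25 µM ATP; 0% = DMSO neutral wells and 100% = GW8510 positive control wells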
# CDK5 inh: inhibitors of human CDK5/p35 kinase | Q00535+Q15078 | Recombinant CDK5/p35, ADP-Glo luminescence, 60 min | inhibition, % at 10 µM | 330,000 compounds, 0.01% hits;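 active = highest replicate inhibition of at least 50% and at least 75% of replicates reaching 50%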;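 also: plate controls were DMSO neutral control for no effect and GW8510 at 10 µM for full effect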
# GSK3beta inhib: human GSK3beta kinase inhibition. 300,000 compounds, 0.038% hits. P49841. activity score (negative = inhibition), % at 10 µM. GST-GSK3beta kinase, ADP-Glo luminescence, 60 min; hits give low values. AID 2097;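 active = more than half of replicate wells score below -50%, meaning over 50% inhibition versus plate controls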;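 also: 0% = median DMSO wells and -100% = median GW8510 positive control wells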
#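 Test system – GST-tagged human GSK3beta kinase, cell-free · Incubation – 60 min enzyme reaction, room temperature · Signal – ADP-Glo luminescence · Also added – peptide substrate and ATP at 25 µM · Controls – DMSO neutral wells and GW8510 at 20 µM as positive · Buffer or medium – Tris/MgCl2 kinase buffer · Measure – Luminescence-derived activity versus plate DMSO and GW8510 wells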
# The depositor's hits bear a star; · = no result shown.
SMILES,SR-BI DiI inh,SR-BI uptake up,GSK3A inh,CDK5 inh,GSK3beta inhib
Cc1cc(C(=O)CSc2nc(N)cc(N)n2)c(C)n1CCc1ccc(F)cc1,53,-53,1,-1,2
Cc1ccc(NC(=O)c2ccc3c(=O)n4c(nc3c2)CCC4)cc1S(=O)(=O)N(C)C,75*,-75,·,1,·
O=C(OCCN=C1NS(=O)(=O)c2ccccc21)c1ccccc1F,1,-1,-2,1,·
COc1ccc(NC(=O)/C(C#N)=C\c2cc(C)n(-c3ccc(Oc4ccc([N+](=O)[O-])cn4)cc3)c2C)cc1,75*,-75,2,-3,0
COc1ccc(NC(=O)CN2CCCC2c2cccs2)cc1S(=O)(=O)N1CCCCC1 (configuration not stated),39,-39,-32,1,·
CC(C)(C)C(=O)Nc1ccc(C(=O)N/N=C/c2ccccc2OC(=O)c2ccc(Cl)cc2)cc1,97*,-97,-2,-2,-1
CCOc1ccccc1NC(=O)N1CCCC1C(=O)NCc1cccs1 (configuration not stated),4,-4,8,1,2
CCOc1ccccc1CNC(=O)C1CCN(c2nn3c(=O)cc(C)nc3s2)CC1,65,-65,0,1,-3
CC(C(=O)NCCc1ccccc1)N1c2cccc3cccc(c23)S1(=O)=O (configuration not stated),6,-6,1,2,1
CC(C)C(=O)Nc1ccc(C(=O)N/N=C/c2cc(Br)cc(Br)c2O)cc1,146*,-147,·,0,1
CCOc1ccc(-c2c(C(=O)N/N=C/c3cccs3)nnn2-c2nonc2N)cc1,81*,-81,2,-1,0
CC(=O)COc1ccc2c(-c3ccccc3)cc(=O)oc2c1C,72*,-72,-1,3,-2
Cc1c(Br)cnn1C(C)C(=O)N1CCN(c2ccccc2F)CC1 (configuration not stated),-14,14,7,-1,·
O=C(NC(=S)Nc1ccccn1)c1ccco1,6,-6,18,0,5
COc1cccc(/C=N/N2CCN(c3ccc(Cl)cc3)CC2)c1OC,5,-5,-2,-1,2
CCOc1ccc(NC(=O)Nc2cc(OCC(F)(F)F)cc(OCC(F)(F)F)c2)cc1,75*,-75,-1,0,1
COc1ccc(N2CCN(C(=O)C3CCN(S(=O)(=O)c4cccs4)CC3)CC2)cc1,-18,18,0,-1,1
COc1ccc(-c2sc3cc4c(cc3c2C#CCO)OCO4)cc1,63,-63,0,-2,·
Cc1ccc(NS(=O)(=O)c2cccc(C(=O)N/N=C/c3c(C)nn(-c4ccccc4)c3N3CCCC3)c2)c(C)c1,74*,-74,-7,0,-27
COCCn1c(=NC(=O)CCS(=O)(=O)c2ccccc2)sc2cc(C)ccc21,1,-1,1,3,3
CCOc1ccc(NC(=O)CN(C)C(=O)c2ccccc2OCc2cccc(C)c2)cc1OCC,86*,-86,-1,1,·
O=[N+]([O-])c1ccc(O)c(Nc2c([N+](=O)[O-])ccc3nonc23)c1,15,-15,3,-2,2
Nc1nc(NCCOCCO)nc(N2CCCCCC2)c1[N+](=O)[O-],6,-6,38,1,-7
COc1ccc(OC)c(/C=C/C(=O)Nc2cccc(S(=O)(=O)NC3=NCCCCC3)c2)c1,65,-65,-7,1,·
Cc1nc(NC(=O)c2ccco2)sc1-c1csc(Nc2ccc(Cl)cc2)n1,84*,-84,3,-1,0
SMILES,SR-BI DiI inh,SR-BI uptake up,GSK3A inh,CDK5 inh,GSK3beta inhib
Cc1cc2c(cc1S(=O)(=O)NCCc1ccc(Cl)cc1)OCC(=O)N2,-1,1,1,1,0
O=C(Nc1cc(Br)ccc1O)c1cnn2c(C(F)F)cc(C3CC3)nc12,77*,-77,-2,-1,1
CC(=O)Nc1ccc(Nc2nc(-c3sc(C)nc3C)cs2)cc1,74*,-74,0,0,-2
COc1cc([N+](=O)[O-])cc(/C=N/NC(=O)c2cc(C)nc3ccccc23)c1O,14,-14,-1,0,2
O=C(CSc1cn(CCNC(=O)c2cccs2)c2ccccc12)NC1CCCCC1,23,-23,1,-1,0
COc1ccc(-c2cc(C(F)(F)F)nc(SCC(=O)NCCN3CCOCC3)n2)cc1OC,59,-59,-2,-2,2
C[C@H](NC(=O)C1CCN(S(=O)(=O)c2ccccc2)CC1)C(=O)NCc1ccccn1,-10,10,-1,-9,6
COc1cc(C2=NOC(C(=O)N3CCCCCC3)C2)cc(OC)c1OC (configuration not stated),10,-10,·,1,-13
COc1cc(/C=C2\CCCc3c2nc2ccccc2c3C(=O)O)cc(OC)c1O,-230,231*,1,0,2
FC(F)Oc1ccc(/C=N/c2c(-c3ccc(OC(F)F)cc3)nc3n2CCS3)cc1,74*,-74,-1,1,-4
COc1ccccc1C(=O)Nc1cc(Cl)ccc1-n1cncn1,29,-29,-1,0,-1
O=C(Nc1ccc(-c2ccccc2)cc1)c1ccc2c(c1)S(=O)(=O)c1ccccc1C2=O,84*,-84,-4,2,-3
Cc1ccc(-c2nc(N)sc2C)cc1,·,·,-4,0,1
Cc1ccc(C(=O)N2CCC3CC2c2cc(-c4ccc5c(c4)OCO5)ccc23)cc1 (configuration not stated),10,-10,·,-2,·
CCCN(CCC)Cc1c(C(=O)N/N=C/C(C)=C\c2ccco2)nnn1-c1nonc1N,4,-4,-3,1,1
Cc1nn(Cc2ccccc2)c2ncccc12,-6,6,0,-4,-5
C/C(CCc1ccc2c(c1)OCO2)=N\NC(=S)NC(C)C,77*,-77,-4,1,-8
O=C(COC(=O)c1cccc(F)c1)NC(=O)NCc1ccccc1,-2,2,-1,0,·
CN(Cc1c(C(=O)N/N=C/c2ccc(O)cc2)nnn1-c1nonc1N)C1CCCCC1,-2,2,60*,0,0
C=CCN(c1ccccc1OC)S(=O)(=O)c1ccc(Cl)c(C(=O)Nc2ccc(N3CCOCC3)cc2)c1,96*,-96,-1,-2,-2
CCOc1ccc(CCNC(=O)C2CCN(c3nn4c(=O)cc(C)nc4s3)CC2)cc1OCC,72*,-72,1,-1,-2
COc1cc(-c2ccc3oc(-c4ccsc4)c(C#CC4(O)CCCCC4)c3c2)cc(OC)c1OC,76*,-76,-5,-2,4
COc1ccc(C(=O)N/N=C/c2c(C)nn(-c3ccccc3)c2OC)cc1,71*,-71,-2,0,-1
COCCNc1ccc([N+](=O)[O-])cc1C(=O)NC1CCCc2ccccc21 (configuration not stated),79*,-79,0,-1,-1
O=C(NC1CCN(Cc2ccccc2)CC1)c1ccc(S(=O)(=O)NCc2ccco2)cc1,13,-13,-2,2,-1
